The values below come from ChEMBL document CHEMBL4665798, “Novel Human Urate Transporter 1 Inhibitors as Hypouricemic Drug Candidates with Favorable Druggability” (J Med Chem, 2020).

For series [1], the target named is T1, Solute carrier family 22 member 12 (Homo sapiens, UniProt Q96S37).
T1 sequence (Q96S37 whole entry): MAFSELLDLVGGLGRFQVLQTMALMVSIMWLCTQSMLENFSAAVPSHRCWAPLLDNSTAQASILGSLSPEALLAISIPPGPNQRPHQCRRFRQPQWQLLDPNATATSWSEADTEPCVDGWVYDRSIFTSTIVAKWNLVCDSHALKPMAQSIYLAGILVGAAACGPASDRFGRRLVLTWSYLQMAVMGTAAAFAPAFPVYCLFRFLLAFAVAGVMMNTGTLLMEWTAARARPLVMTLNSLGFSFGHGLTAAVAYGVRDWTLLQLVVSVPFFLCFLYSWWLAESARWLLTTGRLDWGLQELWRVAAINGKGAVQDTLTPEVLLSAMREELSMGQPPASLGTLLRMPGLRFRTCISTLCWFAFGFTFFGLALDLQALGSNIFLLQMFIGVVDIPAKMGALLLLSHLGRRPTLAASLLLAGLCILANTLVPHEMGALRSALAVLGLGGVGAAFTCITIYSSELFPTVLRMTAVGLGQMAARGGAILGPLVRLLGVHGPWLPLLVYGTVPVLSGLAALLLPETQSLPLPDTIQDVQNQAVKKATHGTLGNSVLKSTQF
Briefly: Inhibition of human URAT1 expressed in HEK293T cells assessed as reduction in [14C]uric acid uptake preincubated for 15 mins followed by [14C]uric acid addition by liquid scintillation counting method. In kind it is cell-based.

The target in series [2] is T2, Solute carrier family 2, facilitated glucose transporter member 9 (Homo sapiens, UniProt Q9NRM0).
T2 sequence (Q9NRM0 whole entry): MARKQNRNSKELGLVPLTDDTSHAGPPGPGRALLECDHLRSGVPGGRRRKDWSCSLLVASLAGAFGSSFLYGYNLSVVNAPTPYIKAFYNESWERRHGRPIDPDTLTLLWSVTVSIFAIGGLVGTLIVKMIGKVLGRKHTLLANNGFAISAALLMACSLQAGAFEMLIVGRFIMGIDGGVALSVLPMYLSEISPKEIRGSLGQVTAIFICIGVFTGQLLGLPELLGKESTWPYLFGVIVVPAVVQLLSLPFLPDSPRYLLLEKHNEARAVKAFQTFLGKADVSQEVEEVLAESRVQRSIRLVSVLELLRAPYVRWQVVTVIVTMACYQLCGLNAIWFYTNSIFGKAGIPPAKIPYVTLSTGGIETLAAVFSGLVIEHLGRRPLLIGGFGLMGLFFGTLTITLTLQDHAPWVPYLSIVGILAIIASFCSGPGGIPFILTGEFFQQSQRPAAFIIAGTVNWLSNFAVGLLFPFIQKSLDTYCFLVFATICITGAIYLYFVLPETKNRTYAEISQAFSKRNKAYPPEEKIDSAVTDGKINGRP
Put plainly: Inhibition of GLUT9 (unknown origin).

For another series, the system named is Mus musculus. Put plainly: Hypouricemic activity in Kunming mouse model of xanthine/potassium oxonate-induced acute hyperuricemia assessed as decrease in serum uric acid level at 2 mg/kg administered 3 hrs prior to xanthine/potassium oxonate and measured after 6 hrs relative to control. In kind it is functional. Also noted: scale not given: the % may be the effect or the level left. The settings on record: time 9 hrs. Summed up: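 Male Kunming mice, hyperuricemia induced by intragastric xanthine plus subcutaneous potassium oxonate (0.2 mL each). […] Groups: normal vehicle, untreated model, active control, test. Serum uric acid measured. Decrease ratio = (model SUA − compound SUA)/(model SUA − vehicle SUA).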

A short description of series [3]: Oral bioavailability in Sprague-Dawley rat at 20 mg/kg by LC-MS analysis. In kind it is ADME, organism-based. The settings on record: in vivo.
Series [4] can be described thus: Cmax in Sprague-Dawley rat at 20 mg/kg, po by LC-MS analysis. In kind it is ADME, organism-based. The settings on record: in vivo. Also noted: route oral, dose 20 mg/kg.
Series [5] in a line: MRT (0 to infinity) in Sprague-Dawley rat at 20 mg/kg, po by LC-MS analysis. In kind it is ADME, organism-based. The settings on record: in vivo.
A short description of series [6]: Acute toxicity in Kunming mouse assessed as induction of abnormal behaviors by measuring anorexia at 500 mg/kg, ig. In kind it is organism-based. The settings on record: in vivo, po.
The nature of series [7]: Acute toxicity in Kunming mouse assessed as death at 500 mg/kg, ig measured for 1 week. In kind it is organism-based. The settings on record: in vivo, po, 168 h, time 1 weeks.
A short description of series [8]: Sub-acute toxicity in Kunming mouse assessed as hepatocellular condensation of liver at 50 mg/kg, po administered as single dose every other day for 14 days by H and E staining based assay. In kind it is organism-based. The settings on record: in vivo, 336 h, time 14 day.
Series [9] is described as follows: Acute toxicity in female Kunming mouse assessed as change in body weight at 500 mg/kg, ig measured for 1 week. In kind it is organism-based. The settings on record: in vivo, po, 168 h, time 1 weeks.
The nature of series [10]: Sub-acute toxicity in Kunming mouse assessed as lethargy at 50 mg/kg, po administered once every second day for 14 days. In kind it is organism-based. The settings on record: in vivo, 336 h, time 14 day.
Series [11] in a line: Sub-acute toxicity in Kunming mouse assessed as appearance of ruffled fur at 50 mg/kg, po administered once every second day for 14 days. In kind it is organism-based. The settings on record: in vivo, 336 h, time 14 day.
The nature of series [12]: Half-life in Sprague-Dawley rat at 20 mg/kg, po by LC-MS analysis. In kind it is ADME, organism-based. The settings on record: in vivo.
A short description of series [13]: Acute toxicity in male Kunming mouse assessed as change in body weight at 500 mg/kg, ig measured for 1 week. In kind it is organism-based. The settings on record: in vivo, po, 168 h, time 1 weeks.
The nature of series [14]: Half-life in Sprague-Dawley rat at 1 mg/kg, iv by LC-MS analysis. In kind it is ADME, organism-based. The settings on record: in vivo.
Series [15] can be described thus: AUC (0 to infinity) in Sprague-Dawley rat at 20 mg/kg, po by LC-MS analysis. In kind it is ADME, organism-based. Also noted: route oral, time infinity, dose 20 mg/kg. The settings on record: in vivo.
Series [16] is described as follows: AUC (0 to t) in Sprague-Dawley rat at 20 mg/kg, po by LC-MS analysis. In kind it is ADME, organism-based. Also noted: dose 20 mg/kg. The settings on record: in vivo.
Series [17] is described as follows: AUC (0 to t) in Sprague-Dawley rat at 1 mg/kg, iv by LC-MS analysis. In kind it is ADME, organism-based. Also noted: dose 1 mg/kg. The settings on record: in vivo.
The species named for a further series is Rattus norvegicus. Briefly: Hypouricemic activity in rat model of xanthine/potassium oxonate-induced acute hyperuricemia assessed as decrease in serum uric acid level relative to control. Also noted: scale not given: the % may be the effect or the level left. In kind it is functional.
Series [18] is described as follows: MRT (0 to infinity) in Sprague-Dawley rat at 1 mg/kg, iv by LC-MS analysis. In kind it is ADME, organism-based. The settings on record: in vivo.
Series [19] can be described thus: Acute toxicity in Kunming mouse assessed as induction of abnormal behaviors by measuring lethargy at 500 mg/kg, ig. In kind it is organism-based. The settings on record: in vivo, po.
A short description of series [20]: Sub-acute toxicity in Kunming mouse assessed as anorexia at 50 mg/kg, po administered once every second day for 14 days. In kind it is organism-based. The settings on record: in vivo, 336 h, time 14 day.
The nature of series [21]: AUC (0 to infinity) in Sprague-Dawley rat at 1 mg/kg, iv by LC-MS analysis. In kind it is ADME, organism-based. Also on record: time infinity, route intravenous, dose 1 mg/kg. The settings on record: in vivo.
The nature of series [22]: Clearance in Sprague-Dawley rat at 1 mg/kg, iv by LC-MS analysis. In kind it is ADME, organism-based. The settings on record: in vivo.
Series [23] is described as follows: Sub-acute toxicity in female Kunming mouse assessed as increase in body weight at 50 mg/kg, po administered once every second day for 14 days. In kind it is organism-based. The settings on record: in vivo, 336 h, time 14 day.
Series [24] in a line: Acute toxicity in Kunming mouse assessed as induction of abnormal behaviors by measuring clonic convulsion at 500 mg/kg, ig. The settings on record: in vivo, po. In kind it is organism-based.
Series [25] can be described thus: Sub-acute toxicity in male Kunming mouse assessed as increase in body weight at 50 mg/kg, po administered once every second day for 14 days. In kind it is organism-based. The settings on record: in vivo, 336 h, time 14 day.
Series [26] can be described thus: Sub-acute toxicity in Kunming mouse assessed as hydropic degeneration of hepatocytes at 50 mg/kg, po administered as single dose every other day for 14 days by H and E staining based assay. The settings on record: in vivo, 336 h, time 14 day. In kind it is organism-based.
Series [27] can be described thus: Sub-acute toxicity in Kunming mouse assessed as clonic convulsion at 50 mg/kg, po administered once every second day for 14 days. In kind it is organism-based. The settings on record: in vivo, 336 h, time 14 day.
Series [28] in a line: Sub-acute toxicity in Kunming mouse assessed as death at 50 mg/kg, po administered once every second day for 14 days. In kind it is organism-based. The settings on record: in vivo, 336 h, time 14 day.
Series [29] can be described thus: Sub-acute toxicity in Kunming mouse assessed as ballooning degeneration of liver at 50 mg/kg, po administered as single dose every other day for 14 days by H and E staining based assay. In kind it is organism-based. The settings on record: in vivo, 336 h, time 14 day.
Series [30] is described as follows: Tmax in Sprague-Dawley rat at 20 mg/kg, po by LC-MS analysis. In kind it is ADME, organism-based. The settings on record: in vivo.
The nature of series [31]: Sub-acute toxicity in Kunming mouse assessed as congestion in hepatic central vein at 50 mg/kg, po administered as single dose every other day for 14 days by H and E staining based assay. In kind it is organism-based. The settings on record: in vivo, 336 h, time 14 day.

The structures appear in SMILES notation.

For orientation: IC50 means the concentration needed to halve the response being measured. Regarding `O=C(CSc1nnc(Br)n1-c1ccc(C2CC2)c2ccccc12)NS(=O)(=O)c1ccc(F)cc1F`, the values for the 50% inhibitory concentration (IC50) in series [1] and in series [2] were 7.29 µM and 32.2 µM, respectively. The Activity in the series on Mus musculus is given as 93.78%.
In general, bioavailability refers to the share of a dose that reaches the circulation, judged against a reference dose that is usually intravenous. By Cmax is commonly meant the maximum level reached in the sampled fluid or tissue. One may read the MRT inf as the average time that molecules of a dose stay in the body. A word on the half-life: it is the time in which the quantity being followed falls by half. As a reminder, the AUC(0-inf) is total exposure, with the tail of the curve extrapolated. A word on the AUC(0-t): it is the area under the concentration-time curve up to a stated or last time point. In general, clearance refers to the volume of plasma or blood freed of the substance per unit of time. A word on the Tmax: it is the time at which the peak concentration occurs. Regarding `CC(Sc1nc2cnccc2n1-c1ccc(C2CC2)c2ccccc12)C(=O)O` (racemic), the bioavailability in [3] turned out to be 93.6%. The Cmax in [4] stood at 21600 ng/mL. The MRT inf in [5] is 4.6 h; in [18], 2.86 h. Also, the Activity entry in [6], in series [7], in series [8], in series [9], in [10] and in [11] was “Non-Toxic” throughout. The Activity result in [13] is recorded as “Non-Toxic”; with Mus musculus, 89.62%; in the series filed under Rattus norvegicus it was 81.42%; in series [19] it was “Non-Toxic”; in series [20] it was “Non-Toxic”; in series [23], “Non-Toxic”. Moreover, the Activity entry in series [24], in [25], in series [26], in [27], in series [28] and in series [29] was “Non-Toxic” throughout. Besides, the Activity entry in [31] is given as “Non-Toxic”. The figures for the half-life in [12] and in [14] were 3.1 h and 2.3 h, respectively. For the same molecule, in series [1], the concentration for half-maximal inhibition (IC50) stood at 6.14 µM. In addition, the results for the AUC(0-inf) in series [15] and in series [21] were 65100 ng·h/mL and 3320 ng·h/mL, respectively. For the same molecule, the AUC(0-t) in series [16] was 58200 ng·h/mL; in series [17], 3110 ng·h/mL. The clearance in series [22] was 5.3 mL/min/kg. The Tmax in [30] came out at 0.5 h.
